Results published in publication PMC5696082 (Analytical biochemistry, 2017).

Tests used:
[1] = Fluorophore characterization; type: physicochemical; conditions: for Maximum λemm / Maximum λexc / Relative Fluorescence Intensity: 37°C, phosphate buffer 100 mM pH 8, 0.1 mg/mL BSA, 1% DMSO
Outline: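 Fluorophores dissolved in 100 mM phosphate buffer, pH 8, 0.1 mg/mL BSA, 1% DMSO, at 37°C. Excitation and emission maxima found by scanning fluorescence intensity at 2 nm steps on a plate spectrophotometer. Relative intensity expressed as RFU per nmol.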

[2] = Background hydrolysis of substrates in phosphate buffer; type: physicochemical; conditions: phosphate buffer 100 mM, pH 8, 0.1 mg/mL BSA
[3] = target: T1, hCE3 (Homo sapiens, UniProt Q6UWW8); test: Potency of esterase inhibitors, hCE3; type: biochemical
T1 sequence (Q6UWW8 27-571): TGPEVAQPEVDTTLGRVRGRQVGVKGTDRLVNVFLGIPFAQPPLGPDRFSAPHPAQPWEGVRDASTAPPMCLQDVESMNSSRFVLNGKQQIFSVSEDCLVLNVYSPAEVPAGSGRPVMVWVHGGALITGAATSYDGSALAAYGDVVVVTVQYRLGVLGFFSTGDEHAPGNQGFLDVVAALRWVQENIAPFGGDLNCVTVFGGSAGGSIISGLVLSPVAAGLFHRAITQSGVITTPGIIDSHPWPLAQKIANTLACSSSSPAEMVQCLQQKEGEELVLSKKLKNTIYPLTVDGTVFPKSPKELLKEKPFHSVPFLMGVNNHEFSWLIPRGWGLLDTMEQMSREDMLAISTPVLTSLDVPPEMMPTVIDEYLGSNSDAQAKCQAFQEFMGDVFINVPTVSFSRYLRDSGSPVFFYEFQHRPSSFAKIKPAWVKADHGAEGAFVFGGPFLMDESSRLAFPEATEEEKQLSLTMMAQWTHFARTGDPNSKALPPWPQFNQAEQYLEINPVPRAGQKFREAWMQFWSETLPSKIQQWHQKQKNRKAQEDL

[4] = target: T2, AADAC (Homo sapiens, UniProt P22760); test: Potency of esterase inhibitors, AADAC; type: biochemical
T2 sequence (P22760 1-399): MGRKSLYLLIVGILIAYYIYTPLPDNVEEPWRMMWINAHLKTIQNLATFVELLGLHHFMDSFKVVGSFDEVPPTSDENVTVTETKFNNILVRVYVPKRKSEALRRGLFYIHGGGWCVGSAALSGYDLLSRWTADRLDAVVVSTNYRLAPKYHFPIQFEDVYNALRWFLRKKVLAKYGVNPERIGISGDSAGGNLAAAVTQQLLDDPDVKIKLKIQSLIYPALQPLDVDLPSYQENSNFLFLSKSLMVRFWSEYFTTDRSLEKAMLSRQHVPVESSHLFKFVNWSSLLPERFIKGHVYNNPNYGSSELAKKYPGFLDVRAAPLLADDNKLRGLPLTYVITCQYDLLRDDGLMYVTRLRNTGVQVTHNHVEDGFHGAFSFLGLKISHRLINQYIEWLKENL

[5] = target: T3, FAAH (Homo sapiens, UniProt O00519); test: Potency of esterase inhibitors, FAAH; type: biochemical
T3 sequence (O00519 1-579): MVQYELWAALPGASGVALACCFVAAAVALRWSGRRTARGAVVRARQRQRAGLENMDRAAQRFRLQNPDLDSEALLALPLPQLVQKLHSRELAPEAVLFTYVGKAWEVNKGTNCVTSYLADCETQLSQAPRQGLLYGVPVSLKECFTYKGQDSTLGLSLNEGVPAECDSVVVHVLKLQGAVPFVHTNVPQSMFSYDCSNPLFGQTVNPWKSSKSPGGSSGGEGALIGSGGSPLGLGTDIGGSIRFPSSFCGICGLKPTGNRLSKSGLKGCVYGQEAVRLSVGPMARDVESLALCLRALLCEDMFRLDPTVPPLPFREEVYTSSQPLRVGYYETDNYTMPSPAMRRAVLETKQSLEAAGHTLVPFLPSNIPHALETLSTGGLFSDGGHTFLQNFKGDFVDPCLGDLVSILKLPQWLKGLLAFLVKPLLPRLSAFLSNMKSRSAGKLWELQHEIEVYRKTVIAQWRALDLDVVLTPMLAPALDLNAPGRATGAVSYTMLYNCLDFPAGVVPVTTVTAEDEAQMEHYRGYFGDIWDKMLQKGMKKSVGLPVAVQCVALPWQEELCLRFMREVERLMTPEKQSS

[6] = target: PON1 (Homo sapiens, UniProt P27169); test: Potency of esterase inhibitors, PON1; type: biochemical
Outline: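 PON1 used as crude lysate of baculovirus-infected insect cells in PBS. Added to 2-fold serial inhibitor dilutions (top concentration at most 100 µM) and preincubated 5 min. Cyanohydrin ester substrate then added to 50 µM final, DMSO ≤2%, in 100 mM phosphate pH 8, 0.1 mg/mL BSA, 37°C. Fluorescence (ex 330/em 465 nm) read kinetically for 10 min. IC50 from linear regression of log[inhibitor] against % remaining activity; triplicates, single experiment.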

[7] = substrate: CCCCC(C)CCC(=O)Nc1ccc(OC)nc1C; test: Kinetic properties; type: biochemical, human; conditions: 37°C, pH 8
[8] = substrate: COc1ccc2cc(C(C#N)OC(C)=O)ccc2c1; test: Kinetic properties; type: biochemical, human; conditions: 37°C, pH 8
[9] = other: hCE2, 6 substrate concentrations 3.13-100 µM
[10] = other: hCE1, 6 substrate concentrations 3.13-100 µM

PON1, sequence (P27169 whole entry, species assumed): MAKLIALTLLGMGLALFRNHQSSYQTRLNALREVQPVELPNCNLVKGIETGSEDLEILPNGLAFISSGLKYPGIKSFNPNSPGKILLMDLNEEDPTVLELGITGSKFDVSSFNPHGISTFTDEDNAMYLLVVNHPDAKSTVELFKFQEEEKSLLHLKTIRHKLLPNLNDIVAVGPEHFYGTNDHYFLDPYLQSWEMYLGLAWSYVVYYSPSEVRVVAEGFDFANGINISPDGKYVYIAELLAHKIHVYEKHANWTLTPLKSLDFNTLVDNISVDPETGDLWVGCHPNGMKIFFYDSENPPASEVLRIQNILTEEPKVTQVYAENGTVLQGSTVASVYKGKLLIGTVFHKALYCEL

## COc1nc(C)ccc1N [V, 2-methyl-5-amino-6-methoxypyridine]
[1]
  Fluorescence, fold less than I: 4 fold
  Maximum λemm: 364 nm
  Maximum λexc: 292 nm
  Relative Fluorescence Intensity: 1,100 RFU/nmol

## COc1ccc(N)cn1 [II, 2-methoxy-5-aminopyridine]
[1]
  Maximum λemm: 398 nm
  Maximum λexc: 304 nm
  Relative Fluorescence Intensity: 3,100 RFU/nmol

## CC(=O)Oc1ccc([N+](=O)[O-])cc1 [4-NPA, 4-nitrophenyl acetate]
[2]
  Rate of background hydrolysis: 610 pmol/min

## CN(C)C(=O)C(CCN1CCC(O)(c2ccc(Cl)cc2)CC1)(c1ccccc1)c1ccccc1 [Loperamide]
[3]
  IC50: > 100 µM
[4]
  IC50: 23 µM
[5]
  IC50: > 100 µM
[6]
  IC50: > 100 µM

## COc1ccc(N)c(C)n1 [I, 2-methoxy-5-amino-6-methylpyridine]
[1]
  Maximum λemm: 394 nm
  Maximum λexc: 304 nm
  Relative Fluorescence Intensity: 4,400 RFU/nmol

## COc1ccc2cc(C=O)ccc2c1 [VI, 6-methoxynaphthaldehyde]
[1]
  Maximum λemm: 462 nm
  Maximum λexc: 320 nm
  Relative Fluorescence Intensity: 2,600 RFU/nmol

B1: hCE2 (Homo sapiens) (protein)
chain: QDSASPIRTTHTGQVLGSLVHVKGANAGVQTFLGIPFAKPPLGPLRFAPPEPPESWSGVRDGTTHPAMCLQDLTAVESEFLSQFNMTFPSDSMSEDCLYLSIYTPAHSHEGSNLPVMVWIHGGALVFGMASLYDGSMLAALENVVVVIIQYRLGVLGFFSTGDKHATGNWGYLDQVAALRWVQQNIAHFGGNPDRVTIFGESAGGTSVSSLVVSPISQGLFHGAIMESGVALLPGLIASSADVISTVVANLSACDQVDSEALVGCLRGKSKEEILAINKPFKMIPGVVDGVFLPRHPQELLASADFQPVPSIVGVNNNEFGWLIPKVMRIYDTQKEMDREASQAALQKMLTLLMLPPTFGDLLREEYIGDNGDPQTLQAQFQEMMADSMFVIPALQVAHFQCSRAPVYFYEFQHQPSWLKNIRPPHMKADHGDELPFVFRSFFGGNYIKFTEEEEQLSRKMMKYWANFARNGNPNGEGLPHWPLFDQEEQYLQLNLQPAVGRALKAHRLQFWKKALPQKIQELEEPEERHTEL
[7]; [9]
  Vmax: 0.004 µmol/min/mg
  Vmax/Km: 450 µL/min/mg
[8]; [9]
  Vmax: 9.6 µmol/min/mg
  Vmax/Km: 1.2e+06 µL/min/mg

B2: hCE1 (Homo sapiens) (protein)
chain: GHPSSPPVVDTVHGKVLGKFVSLEGFAQPVAIFLGIPFAKPPLGPLRFTPPQPAEPWSFVKNATSYPPMCTQDPKAGQLLSELFTNRKENIPLKLSEDCLYLNIYTPADLTKKNRLPVMVWIHGGGLMVGAASTYDGLALAAHENVVVVTIQYRLGIWGFFSTGDEHSRGNWGHLDQVAALRWVQDNIASFGGNPGSVTIFGESAGGESVSVLVLSPLAKNLFHRAISESGVALTSVLVKKGDVKPLAEQIAITAGCKTTTSAVMVHCLRQKTEEELLETTLKMKFLSLDLQGDPRESQPLLGTVIDGMLLLKTPEELQAERNFHTVPYMVGINKQEFGWLIPMQLMSYPLSEGQLDQKTAMSLLWKSYPLVCIAKELIPEATEKYLGGTDDTVKKKDLFLDLIADVMFGVPSVIVARNHRDAGAPTYMYEFQYRPSFSSDMKPKTVIGDHGDELFSVFGAPFLKEGASEEEIRLSKMVMKFWANFARNGNPNGEGLPHWPEYNQKEGYLQIGANTQAAQKLKDKEVAFWTNLFAKKAVEKPPQTEHIEL
[7]; [10]
  Vmax: 0.48 µmol/min/mg
  Vmax/Km: 17000 µL/min/mg
[8]; [10]
  Vmax: 1.4 µmol/min/mg
  Vmax/Km: 280000 µL/min/mg
